SUMO1-SIM PPI – alters human SUMO1 binding to SIM partners | P63165 | SUMO1 binding to a labelled peptide, TR-FRET, 1 h | inhibition, % at 20 µM | 360,000 compounds, 0.33% hits; in the data active = inhibition above about 37%
Target sequence (P63165 whole entry, looked up): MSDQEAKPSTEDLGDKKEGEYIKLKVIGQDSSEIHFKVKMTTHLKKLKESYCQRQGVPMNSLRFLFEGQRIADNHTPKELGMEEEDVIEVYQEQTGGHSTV
LMPTP inh – LMPTP (human) inhibition; P24666; recombinant LMPTP-A, OMFP fluorogenic substrate, fluorescence intensity; inhibition, % at 20 µM; 360,000 compounds, 0.22% hits; AID 651560;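 active = compounds that cut the enzyme signal by at least half of the control window in the single-dose screen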
Target sequence (P24666 whole entry, looked up): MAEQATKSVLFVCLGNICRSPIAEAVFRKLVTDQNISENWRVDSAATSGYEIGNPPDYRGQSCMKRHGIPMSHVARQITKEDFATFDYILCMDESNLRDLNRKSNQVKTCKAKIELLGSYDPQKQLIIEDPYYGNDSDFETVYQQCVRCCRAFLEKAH
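Test system: LMPTP-A phosphatase enzyme. Amount: LMPTP-A at 0.625 nM final in the reaction. Reagent: OMFP substrate, 400 µM final. Times: 50 min at room temperature. Signal: endpoint fluorescence intensity from OMFP dephosphorylation. Read-out basis: % inhibition. Benchmarks: no-enzyme and uninhibited controls.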
Scp-1 inhibitor – inhibitors of human Scp-1 phosphatase; Q9GZU7; 340,000 compounds, 0.88% hits; inhibition, % at 20 µM; Recombinant Scp1, phosphopeptide, malachite green phosphate absorbance; AID 493091;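 active = inhibition above about 50% at 20 µM, limit read from the data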
Target sequence (Q9GZU7 76-261 limits assumed): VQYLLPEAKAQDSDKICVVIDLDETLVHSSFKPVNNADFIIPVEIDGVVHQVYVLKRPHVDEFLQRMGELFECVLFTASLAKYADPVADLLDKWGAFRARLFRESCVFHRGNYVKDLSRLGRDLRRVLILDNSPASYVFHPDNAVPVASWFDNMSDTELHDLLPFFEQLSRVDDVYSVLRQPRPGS
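Test system: SCP-1 phosphatase catalytic domain, residues 76-261; measured by: colorimetric phosphate reagent with accelerator and stabiliser, absorbance at 630 nm; timing: enzyme reaction 45 min at room temperature, colour 5 min, stabilisation 30 min; also added: Phosphorylated 17-residue peptide substrate; compound dosing: one concentration, 20 µM, with 1.0% DMSO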
STEP inh – blocks human striatal-enriched tyrosine phosphatase; inhibition, % at 20 µM; recombinant STEP, OMFP fluorogenic substrate, fluorescence; P54829; AID 588621; 360,000 compounds, 0.25% hits;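 active = inhibition at 20 µM, scaled per plate between control wells, above about 37%, limit read from the data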
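Measure: Control-normalized % inhibition with plate pattern correction | Test system: STEP phosphatase, cell-free reaction | Medium: pH 6.0 Bis-Tris with DTT and Tween 20 | Technique: Fluorescence, 480/540 nm | Times: Reaction 20 min, ambient temperature | Doses: Single compound dose of 20 µM, 1% DMSO final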
DNMT1 inh – inhibitors of human DNMT1 | P26358 | DNMT1 molecular beacon, Hinp1I cleavage, fluorescence | inhibition (reported as % activation of signal), % at 10 µM | 360,000 compounds, 0.83% hits | AID 588458; in the data active = inhibition above about 50%
Scp1 confirm – confirmation of human Scp-1 phosphatase inhibitors. inhibition, % at 20 µM. shares compounds with Scp-1 inhibitor. AID 540281. 2,500 compounds, 61% hits. recombinant SCP-1 catalytic domain, phosphate release, malachite green absorbance
MG interference – colorimetric interference in Scp-1 counter-screen; apparent inhibition (interference), % at 20 µM; shares compounds with Scp-1 inhibitor; 2,500 tested, under 10 active; Colorimetric interference counterscreen, malachite green absorbance 630 nm;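 note: compounds added after enzyme reaction finished so only phosphate colour detection is probed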
Scp1 DSF – validation of human Scp-1 inhibitors by thermal shift binding; Recombinant SCP1, Sypro Orange thermal shift Tm; shares compounds with Scp-1 inhibitor; 1,500 compounds, 25% hits; thermal shift relative to vanadate control, % at 40 µM;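 active = substances whose mean melting-temperature shift, as a percentage of the reference inhibitor's shift, reaches about 5.3%, limit read from the data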
A number is an active result. The list is not random: actives were taken first. Their share in the collection is about 1.8%.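 Rule for the calls, unless noted: active = inhibition of at least 30% at 20 µM; inactive = the rest.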

Results for Cc1cccc(OCC(=O)Nc2ccncc2)c1C ?
SUMO1-SIM PPI: inactive; LMPTP inh: inactive; Scp-1 inhibitor: 53; STEP inh: inactive; DNMT1 inh: inactive; Scp1 confirm: inactive; MG interference: inactive

How did FC(F)(F)c1nc(-c2ccncc2)ncc1-c1nnnn1-c1ccccc1 do in these assays?
SUMO1-SIM PPI: inactive; LMPTP inh: inactive; Scp-1 inhibitor: 78; STEP inh: inactive; DNMT1 inh: inactive; Scp1 confirm: inactive; MG interference: inactive

Results for CC(=O)Nc1ccc2c(O)cc(S(=O)(=O)O)cc2c1 ?
SUMO1-SIM PPI: inactive; LMPTP inh: inactive; Scp-1 inhibitor: 58.7; STEP inh: inactive; DNMT1 inh: inactive; Scp1 confirm: 46.3; MG interference: inactive; Scp1 DSF: inactive

What do the screens show for `COc1ccc(Cl)c2sc(N(CCN(C)C)C(=O)C3=COCCO3)nc12`?
SUMO1-SIM PPI: inactive; LMPTP inh: inactive; Scp-1 inhibitor: 91; STEP inh: inactive; DNMT1 inh: inactive; Scp1 confirm: inactive; MG interference: inactive

How did Cc1ccccc1NC(=O)C1CCCN1S(=O)(=O)c1ccc2c(c1)n(C)c(=O)c(=O)n2C (configuration not stated) do in these assays?
SUMO1-SIM PPI: inactive; LMPTP inh: inactive; Scp-1 inhibitor: inactive; STEP inh: inactive; DNMT1 inh: inactive

How did COc1cc(/C=N/NC(=O)c2cc(-c3ccc4c(c3)OCO4)n[nH]2)ccc1O do in these assays?
SUMO1-SIM PPI: inactive; LMPTP inh: inactive; Scp-1 inhibitor: inactive; STEP inh: inactive; DNMT1 inh: inactive

What do the screens show for `Cc1nnc(N2C(=O)c3oc4ccccc4c(=O)c3C2c2ccco2)s1` (configuration not stated)?
SUMO1-SIM PPI: inactive; LMPTP inh: inactive; Scp-1 inhibitor: 60.0; STEP inh: inactive; DNMT1 inh: inactive; Scp1 confirm: 42.4; MG interference: inactive; Scp1 DSF: inactive

What do the screens show for `N#Cc1ccccc1OCC(=O)OCCCOC(=O)COc1ccccc1C#N`?
SUMO1-SIM PPI: inactive; LMPTP inh: inactive; Scp-1 inhibitor: 96.4; STEP inh: inactive; DNMT1 inh: inactive; Scp1 confirm: inactive; MG interference: inactive

How did CCC1CCc2sc(C(=O)NCC(c3ccc(OC)cc3)N3CCCC3)cc2C1 (configuration not stated) do in these assays?
SUMO1-SIM PPI: inactive; LMPTP inh: inactive; Scp-1 inhibitor: inactive; STEP inh: inactive; DNMT1 inh: inactive

How did COCCNc1nc(NCc2cccc(OC)c2)c2sccc2n1 do in these assays?
SUMO1-SIM PPI: inactive; LMPTP inh: inactive; STEP inh: inactive; DNMT1 inh: inactive

Results for C[C@H](CO)N1C[C@H](C)[C@@H](CN(C)Cc2ccc(-c3ccccc3)cc2)Oc2c(NS(=O)(=O)c3ccccc3)cccc2C1=O ?
SUMO1-SIM PPI: inactive; LMPTP inh: inactive; Scp-1 inhibitor: 62.4; STEP inh: inactive; DNMT1 inh: inactive; Scp1 confirm: inactive; MG interference: inactive

How did CCOC(=O)C1(C)CCCN(C(=O)COc2ccccc2)C1 (configuration not stated) do in these assays?
SUMO1-SIM PPI: inactive; LMPTP inh: inactive; STEP inh: inactive; DNMT1 inh: inactive

How did O=S1(=O)N=C(N2CCc3ccccc3C2)c2ccccc21 do in these assays?
SUMO1-SIM PPI: inactive; LMPTP inh: inactive; Scp-1 inhibitor: 76.0; STEP inh: inactive; DNMT1 inh: inactive; Scp1 confirm: inactive; MG interference: inactive

What do the screens show for `CCS(=O)(=O)C1=NN2C(=N)/C(=C\c3ccc(OCCOc4cccc(OC)c4)c(OC)c3)C(=O)N=C2S1`?
SUMO1-SIM PPI: inactive; LMPTP inh: inactive; Scp-1 inhibitor: 67; STEP inh: inactive; DNMT1 inh: inactive; Scp1 confirm: 65; MG interference: inactive; Scp1 DSF: 11

How did COc1ccc2[nH]c3nc(SCc4nnc(-c5ccc(C)cc5)o4)nnc3c2c1 do in these assays?
SUMO1-SIM PPI: inactive; LMPTP inh: inactive; Scp-1 inhibitor: inactive; STEP inh: inactive; DNMT1 inh: 56

How did CCOC(=O)c1cnc2c(C)c(-c3ccccc3)[nH]n2c1=O do in these assays?
SUMO1-SIM PPI: inactive; LMPTP inh: inactive; Scp-1 inhibitor: 69; STEP inh: inactive; DNMT1 inh: inactive; Scp1 confirm: inactive; MG interference: inactive

How did COc1cc(Cl)c(C)cc1NC(=O)CSc1sc2c(O)cc(=O)[nH]c2c1C#N do in these assays?
SUMO1-SIM PPI: inactive; LMPTP inh: inactive; Scp-1 inhibitor: 65; STEP inh: inactive; DNMT1 inh: inactive; Scp1 confirm: 76; MG interference: inactive; Scp1 DSF: 13

How did OC(c1ccc(F)c(F)c1)c1nc(-c2ccc(F)c(Cl)c2)cs1 (configuration not stated) do in these assays?
SUMO1-SIM PPI: inactive; LMPTP inh: inactive; STEP inh: inactive; DNMT1 inh: inactive

Results for COCCNC(=O)C1Cc2c(-c3cccc(NC(C)=O)c3)ccnc2O1 (configuration not stated) ?
SUMO1-SIM PPI: inactive; LMPTP inh: inactive; STEP inh: inactive; DNMT1 inh: inactive

Results for COc1ccc(C(=O)CC(=O)C(=O)Nc2cc(C)ccc2C)cc1 ?
SUMO1-SIM PPI: inactive; LMPTP inh: inactive; Scp-1 inhibitor: inactive; STEP inh: inactive; DNMT1 inh: inactive

How did COC(=O)[C@@H](NCc1cccc(CN([C@H](C(=O)OC)C(C)C)S(C)(=O)=O)c1)C(C)C do in these assays?
SUMO1-SIM PPI: inactive; LMPTP inh: inactive; Scp-1 inhibitor: inactive; STEP inh: inactive; DNMT1 inh: inactive

What do the screens show for `O=C(C=Cc1ccco1)c1ccc([N+](=O)[O-])cc1`?
SUMO1-SIM PPI: inactive; LMPTP inh: inactive; Scp-1 inhibitor: inactive; STEP inh: inactive; DNMT1 inh: inactive

How did COc1cc(OC)cc(C(=O)/C=C2\Sc3ccccc3N2C)c1 do in these assays?
SUMO1-SIM PPI: inactive; LMPTP inh: inactive; Scp-1 inhibitor: inactive; STEP inh: inactive; DNMT1 inh: inactive

High-throughput results: PubChem, Sanford-Burnham Center for Chemical Genomics
